Here are results for eight compounds from ChEMBL document CHEMBL3407339, “A novel series of thiazolyl-pyrazoline derivatives: synthesis and evaluation of antifungal activity, cytotoxicity and genotoxicity” (Eur J Med Chem, 2015).

By MIC is commonly meant the smallest concentration in the dilution series that meets the test's criterion for growth inhibition. By IC50 is commonly meant the midpoint of a concentration-inhibition curve.

Values after ≈ are worked out from the molar mass of the structure shown.

One assay deals with Nakaseomyces glabratus. The experiment in a line: Antifungal activity against Candida glabrata clinical isolate after 48 hrs by broth microdilution assay. Format: functional. An outline of the steps: (§1)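 Broth microdilution of DMSO stocks serially diluted in sterile water (4 to 0.0039 mg/mL). Yeasts grown on SDA at 37 °C for 24 h, suspended in double-strength PDB at 10⁵ spores/mL. Incubated at 37 °C for 48 h, then sprayed with 0.5% aqueous TTC. MIC = lowest concentration inhibiting visible growth. Ketoconazole reference.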
(In general: Broth dilution looks for growth in wells or tubes with falling amounts of substance.)

In another assay the test system is Candida albicans. The assay can be described thus: Antifungal activity against Candida albicans ATCC 90028 after 48 hrs by broth microdilution assay. Type of assay: functional. The following applies: ATCC 90028, 48 h. An outline of the steps:
as §1

Another assay relates to Candida tropicalis. The assay can be described thus: Antifungal activity against Candida tropicalis NRLL Y 12968 after 48 hrs by broth microdilution assay. Type of assay: functional. Conditions: NRLL Y 12968, 48 h. In short, it runs like this:
as §1

In another assay the test system is Pichia kudriavzevii. The experiment in a line: Antifungal activity against Candida krusei NRLL Y 7179 after 48 hrs by broth microdilution assay. Conditions: NRLL Y 7179, 48 h. Format: functional. An outline of the steps:
as §1

A further assay has as its system [Candida] zeylanoides. The experiment in a line: Antifungal activity against Candida zeylanoides NRLL Y 1774 after 48 hrs by broth microdilution assay. Type of assay: functional. The following applies: Dujonia zeylanoides, NRLL Y 1774, 48 h. In short, it runs like this: as §1
The test system of another assay is Candida parapsilosis. The assay can be described thus: Antifungal activity against Candida parapsilosis NRLL Y 12696 after 48 hrs by broth microdilution assay. The following applies: Lodderomyces parapsilosis, NRLL Y 12696, 48 h. Format: functional. In short, it runs like this: as §1
The next assay has as its system Aspergillus flavus. The experiment in a line: Antifungal activity against Aspergillus flavus NRRL 980 after 72 hrs by broth microdilution assay. Conditions: NRRL 980, 72 h. Type of assay: functional. An outline of the steps: (§2)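 Compounds dissolved in DMSO, diluted in sterile distilled water from 4 to 0.0039 mg/mL. Molds grown on PDA at 25 °C for 5 days, suspended in double-strength PDB at 10⁵ spores/mL. Incubated at 25 °C for 72 h; mycelial growth read under stereo microscope. MIC = lowest concentration inhibiting visible growth. Ketoconazole reference.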

The next assay deals with Aspergillus niger. The experiment in a line: Antifungal activity against Aspergillus niger ATCC 1094 after 72 hrs by broth microdilution assay. Format: functional. Conditions: ATCC 1094, 72 h. In short, it runs like this:
as §2

The subject of another assay is Aspergillus parasiticus. The assay can be described thus: Antifungal activity against Aspergillus parasiticus NRRL 465 after 72 hrs by broth microdilution assay. The following applies: NRRL 465, 72 h. Type of assay: functional. An outline of the steps:
as §2

Another assay has as its system Fusarium solani. The assay can be described thus: Antifungal activity against Fusarium solani NRRL 13414 after 72 hrs by broth microdilution assay. Format: functional. Conditions: NRRL 13414, 72 h. An outline of the steps: as §2
The subject of the next assay is A549. The experiment in a line: Antiproliferative activity against human A549 cells after 24 hrs by XTT assay. Format: functional, cell-based. The following applies: A549, 24 h. An outline of the steps:
(§3)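 A549 cells in RPMI and NIH/3T3 cells in DMEM, each with fetal calf serum, antibiotics and 7.5% NaHCO₃, at 37 °C, 5% CO₂. Seeded at 20,000 cells/well, 24 h, then compounds added in medium at 500–3.9 doses (final DMSO <0.1%) for 24 h. XTT read after 3 h at 480 nm (ref 680 nm). IC₅₀ by non-linear regression; triplicates; cisplatin control.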
A general note: Tetrazolium assays rely on reduction of a dye to a coloured formazan, in cell work by metabolically active cells.

Assay [1] in a line: Cytotoxicity against mouse NIH/3T3 cells after 24 hrs by XTT assay. Format: cell-based. The following applies: NIH3T3, 24 h. An outline of the steps: as §3

Turning to `Cc1ccc(C2=NN(c3nc(-c4ccccc4)cs3)C(c3ccc(F)cc3)C2)s1` (stereo unspecified), the MIC in the assay on Nakaseomyces glabratus worked out at 125 µg/mL (≈ 298 µM); in the assay on Candida albicans, 500 µg/mL (≈ 1190 µM); in the assay on Candida tropicalis, 500 µg/mL (≈ 1190 µM); in the assay on Pichia kudriavzevii, 500 µg/mL (≈ 1190 µM); in [Candida] zeylanoides it was 500 µg/mL (≈ 1190 µM); in the assay with Candida parapsilosis it was 500 µg/mL (≈ 1190 µM). Besides, the MIC with Aspergillus flavus, in the assay on Aspergillus niger, with Aspergillus parasiticus and against Fusarium solani was 250 µg/mL (≈ 596 µM) throughout. Also, the IC50 (in the assay on A549; in [1]) was above 500 µg/mL each time.
Regarding `COc1ccc(-c2csc(N3N=C(c4ccc(C)s4)CC3c3ccc(F)cc3)n2)cc1` (stereo unspecified), the MIC with Nakaseomyces glabratus stood at 250 µg/mL (≈ 556 µM); in the assay with Candida albicans, 500 µg/mL (≈ 1110 µM); against Candida tropicalis, 500 µg/mL (≈ 1110 µM); in the assay on Pichia kudriavzevii, 500 µg/mL (≈ 1110 µM); in assay [Candida] zeylanoides, 500 µg/mL (≈ 1110 µM); with Candida parapsilosis, 500 µg/mL (≈ 1110 µM). In addition, the MIC against Aspergillus flavus, with Aspergillus niger, against Aspergillus parasiticus and against Fusarium solani was 250 µg/mL (≈ 556 µM) each time. The values for the IC50 (with A549; in assay [1]) were 184 µg/mL (≈ 408 µM) and 146 µg/mL (≈ 326 µM), respectively.
As to `Cc1ccc(C2=NN(c3nc(-c4ccc(F)cc4)cs3)C(c3ccc(F)cc3)C2)s1` (stereo unspecified), the MIC against Nakaseomyces glabratus came out at 125 µg/mL (≈ 286 µM); in the assay with Candida albicans, 250 µg/mL (≈ 571 µM); with Candida tropicalis, 250 µg/mL (≈ 571 µM); with Pichia kudriavzevii, 250 µg/mL (≈ 571 µM); in assay [Candida] zeylanoides it was 250 µg/mL (≈ 571 µM); in the assay on Candida parapsilosis it was 250 µg/mL (≈ 571 µM). Also, the MIC against Aspergillus flavus, against Aspergillus niger, against Aspergillus parasiticus and against Fusarium solani was 250 µg/mL (≈ 571 µM) each time. Further, the IC50 is 125 µg/mL (≈ 286 µM) in the assay with A549 and above 500 µg/mL in assay [1].
Regarding `Fc1ccc(C2CC(c3ccc(Cl)s3)=NN2c2nc(-c3ccc4c(c3)OCO4)cs2)cc1` (stereo unspecified), the MIC with Nakaseomyces glabratus was 125 µg/mL (≈ 258 µM); in the assay on Candida albicans, 250 µg/mL (≈ 517 µM); in the assay on Candida tropicalis, 250 µg/mL (≈ 517 µM); against Pichia kudriavzevii, 250 µg/mL (≈ 517 µM); in assay [Candida] zeylanoides, 250 µg/mL (≈ 517 µM); against Candida parapsilosis, 250 µg/mL (≈ 517 µM). Moreover, the MIC in the assay on Aspergillus flavus, with Aspergillus niger, against Aspergillus parasiticus and in the assay on Fusarium solani was 250 µg/mL (≈ 517 µM) throughout. Moreover, the IC50 was above 500 µg/mL in the assay on A549 and 73.8 µg/mL (≈ 152 µM) in assay [1].
Turning to `Cc1ccc(C2=NN(c3nc(-c4ccc(C(F)(F)F)cc4)cs3)C(c3ccc(F)cc3)C2)s1` (stereo unspecified), the MIC (with Nakaseomyces glabratus; with Candida albicans; against Candida tropicalis; against Pichia kudriavzevii; in assay [Candida] zeylanoides; in the assay with Candida parapsilosis) was 250 µg/mL (≈ 513 µM) each time. The MIC with Aspergillus flavus, against Aspergillus niger, in the assay with Aspergillus parasiticus and against Fusarium solani was 250 µg/mL (≈ 513 µM) each time. For the same compound, the IC50 (in the assay on A549; in assay [1]) was above 500 µg/mL in each case.
For `Fc1ccc(-c2csc(N3N=C(c4ccc(Cl)s4)CC3c3ccc(F)cc3)n2)cc1` (stereo unspecified), the MIC (against Nakaseomyces glabratus; in the assay with Candida albicans; against Candida tropicalis; in the assay with Pichia kudriavzevii; in assay [Candida] zeylanoides; against Candida parapsilosis) was 250 µg/mL (≈ 546 µM) each time. For the same compound, the MIC was found to be 125 µg/mL (≈ 273 µM) in the assay on Aspergillus flavus, 250 µg/mL (≈ 546 µM) against Aspergillus niger, 250 µg/mL (≈ 546 µM) with Aspergillus parasiticus and 250 µg/mL (≈ 546 µM) in the assay with Fusarium solani. For the same compound, the IC50 (with A549; in assay [1]) was above 500 µg/mL each time.
Take `CS(=O)(=O)c1ccc(-c2csc(N3N=C(c4ccc(Cl)s4)CC3c3ccc(F)cc3)n2)cc1` (stereo unspecified): the MIC (with Nakaseomyces glabratus; in the assay with Candida albicans; against Candida tropicalis; in the assay on Pichia kudriavzevii; in [Candida] zeylanoides; in the assay with Candida parapsilosis) was 250 µg/mL (≈ 483 µM) in each case. Besides, the minimum inhibitory concentration (MIC) in the assay with Aspergillus flavus, against Aspergillus niger, against Aspergillus parasiticus and against Fusarium solani was 250 µg/mL (≈ 483 µM) throughout. In addition, the IC50 (in the assay on A549; in assay [1]) was above 500 µg/mL throughout.
As to `Cc1ccc(C2=NN(c3nc(-c4ccc([N+](=O)[O-])cc4)cs3)C(c3ccc(F)cc3)C2)s1` (stereo unspecified), the MIC against Nakaseomyces glabratus amounted to 125 µg/mL (≈ 269 µM); with Candida albicans, 250 µg/mL (≈ 538 µM); in the assay on Candida tropicalis, 250 µg/mL (≈ 538 µM); against Pichia kudriavzevii it was 250 µg/mL (≈ 538 µM); in assay [Candida] zeylanoides, 250 µg/mL (≈ 538 µM); against Candida parapsilosis it was 250 µg/mL (≈ 538 µM). The MIC in the assay on Aspergillus flavus, in the assay on Aspergillus niger, in the assay on Aspergillus parasiticus and against Fusarium solani was 250 µg/mL (≈ 538 µM) throughout. Also, the IC50 came out at 16.7 µg/mL (≈ 35.9 µM) in the assay with A549 and 15.6 µg/mL (≈ 33.6 µM) in assay [1].
